Results on 14 compounds are retold here after ChEMBL document CHEMBL2412985, “Peroxisome proliferator-activated receptor delta antagonists inhibit hepatitis C virus RNA replication” (Bioorg Med Chem Lett, 2013).

Series [1] concerns Hepatitis C virus. Put plainly: Antiviral activity against HCV infected in […] OR6 cells assessed as inhibition of viral RNA replication after 72 hrs by luciferase reporter gene assay. It is filed as functional. The settings on record: for EC50: OR6, 72 h, read-out: ED50 (the source's name). The gist of the method:
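OR6 cells carry genome-length HCV RNA with a Renilla luciferase reporter. Cells were plated at 2 × 10⁴ per well, at least in triplicate, and cultured 24 h. They were then exposed to compound for 72 h, lysed in Renilla lysis reagent, and luciferase activity was read. The top test concentration was set from prior WST-1 viability at about 80% relative activity.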

The target of series [2] is T1, Peroxisome proliferator-activated receptor delta (Homo sapiens, UniProt Q03181).
T1 sequence (Q03181 whole entry): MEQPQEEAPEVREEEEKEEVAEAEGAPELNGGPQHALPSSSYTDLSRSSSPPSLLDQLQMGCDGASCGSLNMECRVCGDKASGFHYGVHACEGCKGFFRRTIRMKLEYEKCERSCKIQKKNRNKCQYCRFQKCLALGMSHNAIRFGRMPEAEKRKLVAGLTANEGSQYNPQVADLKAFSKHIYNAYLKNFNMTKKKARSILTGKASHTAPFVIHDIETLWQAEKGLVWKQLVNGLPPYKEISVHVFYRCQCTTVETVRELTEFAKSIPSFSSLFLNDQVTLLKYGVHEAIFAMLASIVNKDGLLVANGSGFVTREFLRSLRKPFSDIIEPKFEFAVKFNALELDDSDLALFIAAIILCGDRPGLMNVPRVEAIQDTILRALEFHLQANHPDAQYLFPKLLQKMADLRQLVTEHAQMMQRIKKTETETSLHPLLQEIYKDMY
Put plainly: Antagonist activity at human PPARdelta assessed as effect on TIPP-703-induced activity. The gist of the method:
(§1)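 Antagonism was measured against stimulation by the hPPAR-pan agonist, with test compound co-applied and the result expressed as % inhibition.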

A short description of series [3]: Selectivity index, ratio of CC50 for […] OR6 cells to ED50 for HCV. The gist of the method:
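SI was calculated as CC₅₀ (WST-1 viability of OR6 cells, 72 h) divided by EC₅₀ (HCV replicon Renilla luciferase inhibition, 72 h).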

The nature of series [4]: Cytotoxicity against […] OR6 cells after 72 hrs by WST1 assay. It is filed as cell-based. The gist of the method: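 OR6 cells were seeded at 1 × 10³ per well in triplicate and treated at three or four concentrations for 72 h. Viability was read by WST-1 proliferation assay, and CC₅₀ was determined.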
For series [5], the target named is T2, Peroxisome proliferator-activated receptor alpha (Homo sapiens) (UniProt Q07869).
T2 sequence (whole entry): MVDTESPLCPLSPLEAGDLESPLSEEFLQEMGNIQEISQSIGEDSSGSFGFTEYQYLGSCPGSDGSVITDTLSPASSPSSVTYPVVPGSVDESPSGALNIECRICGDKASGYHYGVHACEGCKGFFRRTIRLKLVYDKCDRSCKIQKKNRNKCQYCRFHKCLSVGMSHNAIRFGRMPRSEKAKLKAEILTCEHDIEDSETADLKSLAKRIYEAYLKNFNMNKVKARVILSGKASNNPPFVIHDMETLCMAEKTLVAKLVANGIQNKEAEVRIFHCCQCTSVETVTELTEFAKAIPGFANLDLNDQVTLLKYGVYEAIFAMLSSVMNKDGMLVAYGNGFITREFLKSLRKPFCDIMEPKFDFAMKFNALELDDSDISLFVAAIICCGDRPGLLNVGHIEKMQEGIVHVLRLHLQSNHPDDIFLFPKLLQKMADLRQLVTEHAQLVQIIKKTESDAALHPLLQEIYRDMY
Nature of the series: Antagonist activity at human PPARalpha assessed as effect on TIPP-703-induced activity at 10 uM. The gist of the method:
as §1

The species named for series [6] is Homo sapiens. Nature of the series: Selectivity ratio of human PPARdelta to human PPARalpha.
The target of series [7] is T3, Peroxisome proliferator-activated receptor delta (Homo sapiens) (UniProt Q03181).
T3 sequence (whole entry): T1 sequence (Q03181 whole entry)
Put plainly: Antagonist activity at human PPARdelta assessed as effect on TIPP-703-induced activity at 10 uM. The gist of the method:
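Antagonism measured as % inhibition of hPPARδ activity stimulated by a co-added hPPAR pan-agonist held at a fixed level of […].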

Active and inactive are the calls of the source. The rule behind the calls is not given here. Some results are limits rather than exact numbers.

For the compound `CCCCOc1ccc(-c2ccc(C(=O)O)o2)cc1CNC(=O)c1ccc(C(F)(F)F)cc1`, the ED50 result in series [1] (Hepacivirus hominis) was “inactive”. Moreover, the IC50 (usually the point on the concentration scale where inhibition reaches its midpoint) in series [2] is “Not Active”.
As to `CCCOc1ccc(-c2ccc(C(=O)O)cc2C)cc1CNC(=O)c1ccc(C(F)(F)F)cc1F`, the EC50 in series [1] was found to be 220 nM. Further, the “Selectivity Index” value in series [3] is 11. In addition, in series [4], it took 2200 nM to reach half-maximal cytotoxicity (CC50 at 72 h). Also, the inhibition (usually the relative decrease from the control value, in per cent) in series [5] was 49.5%. Also, the IC50 in series [2] (read-out: IC50) was found to be 29 nM.
For the compound `CCCCOc1ccc(-c2cc(C(=O)O)ccc2C)cc1CNC(=O)c1ccc(C(F)(F)F)cc1`, the ED50 result in series [1] (Hepacivirus hominis) is “inactive”. Besides, in series [2], the IC50 result is recorded as “Not Active”.
With `CCCCOc1ccc(-c2ccc(C(=O)O)cc2C)cc1CNC(=O)c1ccc(C(F)(F)F)cc1`, the inhibition entry in series [1] (Hepacivirus hominis) is “Dose-dependent effect”; in series [5], 12.6%. Also, in series [1], the EC50 is 220 nM. For the same compound, the Selectivity Index in series [3] came out at 11. Further, the midpoint of cytotoxicity in series [4], the CC50 at 72 h, lay at 2500 nM. Besides, the Selectivity ratio in series [6] is 1000. For the same compound, in series [2] (read-out: IC50), the IC50 turned out to be 19 nM.
Consider `COC(=O)c1sccc1S(=O)(=O)Nc1ccc(Nc2ccccc2)cc1OC`, for which the result in series [1] (Hepacivirus hominis) was inactive.
As to `CCCCOc1ccc(-c2ccc(C(=O)O)nc2)cc1CNC(=O)c1ccc(C(F)(F)F)cc1`, in series [1] (Hepacivirus hominis), the ED50 result was “inactive”. Besides, the IC50 entry in series [2] is recorded as “Not Active”.
For the compound `CCCCOc1ccc(-c2ccc(C(=O)O)cc2F)cc1CNC(=O)c1ccc(C(F)(F)F)cc1`, the EC50 in series [1] amounted to 3900 nM. The “Selectivity Index” value in series [3] amounted to 2.1. Also, half-maximal cytotoxicity in series [4] (CC50 at 72 h) was put at 8100 nM. Also, the inhibition in series [5] was 25.4%. Further, the IC50 in series [2] (read-out: IC50) turned out to be 100 nM.
Regarding `NC(=O)c1ncn([C@@H]2O[C@H](CO)[C@@H](O)[C@H]2O)n1` [RIBAVIRIN], in series [1], the EC50 stood at 5600 nM. Also, the “Selectivity Index” value in series [3] is 18. For the same compound, in series [4], the CC50 (as a rule, the concentration that lowers cell viability or growth by half) at 72 h came out at 100000 nM. Moreover, the inhibition result in series [7] is “inactive”.
For the compound `CCOc1ccc(-c2ccc(C(=O)O)cc2C)cc1CNC(=O)c1ccc(C(F)(F)F)cc1F`, in series [1], the EC50 was determined as 390 nM. Further, the “Selectivity Index” value in series [3] was 10. Also, the CC50 at 72 h in series [4] came out at 3900 nM. Also, the inhibition in series [5] stood at 49.5%. Moreover, the IC50 in series [2] (read-out: IC50) worked out at 28 nM.
Take `CCCCOc1ccc(-c2ccc(C(=O)O)cc2Cl)cc1CNC(=O)c1ccc(C(F)(F)F)cc1`: the EC50 in series [1] is 1800 nM. Also, in series [3], the “Selectivity Index” value is on record as 1.8. Moreover, the midpoint of cytotoxicity in series [4], the CC50 at 72 h, lay at 3200 nM. Further, the inhibition in series [5] turned out to be 30.7%. The IC50 in series [2] (read-out: IC50) was 13 nM.
For `CCCCOc1ccc(-c2ccc(C(=O)O)cn2)cc1CNC(=O)c1ccc(C(F)(F)F)cc1`, the ED50 entry in series [1] (Hepacivirus hominis) is “inactive”. For the same compound, in series [2], the IC50 entry is on record as “Not Active”.
Regarding `CCCCCOc1ccc(-c2ccc(C(=O)O)cc2C)cc1CNC(=O)c1ccc(C(F)(F)F)cc1F`, in series [1], the EC50 stood at 530 nM. Also, the “Selectivity Index” value in series [3] is given as 5. In addition, the CC50 at 72 h in series [4] stood at 2700 nM. The inhibition in series [5] was determined as 23.3%. Besides, the IC50 in series [2] (read-out: IC50) is 92 nM.
In the case of `O=C(Nc1ccncc1)c1cc([N+](=O)[O-])ccc1Cl`, in series [1], the EC50 worked out at 4900 nM. Further, the “Selectivity Index” value in series [3] is given as 0.55. In addition, the CC50 at 72 h in series [4] is 2700 nM. Also, in series [5], the inhibition stood at 31.8%. The IC50 in series [2] (read-out: IC50) is greater than 10000 nM.
In the case of `CCCCOc1ccc(-c2ccc(C)c(C(=O)O)c2)cc1CNC(=O)c1ccc(C(F)(F)F)cc1`, in series [1] (Hepacivirus hominis), the ED50 result was “inactive”. Besides, the IC50 result in series [2] is reported as “Not Active”.
